From ChEMBL document CHEMBL2407075, “Sulphonamido-quinoxalines: search for anticancer agent” (Eur J Med Chem, 2013)

Tests used:
Format in all cases: functional
786-0 = test: Growth inhibition of human 786-0 cells at 10 uM after 48 hrs by sulforhodamine B assay; settings: 786-0, 48 h, read-out: GI
Procedure, shortened: (§1)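 Single-dose NCI-60 prescreen at 10 µM for 48 h at 37 °C and 5% CO2, using cells grown in RPMI 1640 with 5% FBS and 2 mM glutamine. Protein was measured by SRB after TCA fixation: 10% final for adherent lines, 16% for suspension lines. Absorbance was read at 515 nm. Percent growth inhibition was obtained by subtracting percent growth from 100.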

CCRF-CEM = test: Growth inhibition of human CCRF-CEM cells at 10 uM after 48 hrs by sulforhodamine B assay; settings: read-out: GI; procedure, shortened: as §1
HL-60(TB) = test: Growth inhibition of human HL-60(TB) cells at 10 uM after 48 hrs by sulforhodamine B assay; settings: HL-60, 48 h, read-out: GI
Procedure, shortened: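 Single-dose NCI-60 primary screen at 10 µM, 48 h exposure, SRB read-out. Growth percentage of treated versus untreated cells was recorded and given as percent inhibition by subtraction.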

SR = test: Growth inhibition of human SR cells at 10 uM after 48 hrs by sulforhodamine B assay; settings: read-out: GI
Procedure, shortened: (§2)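 Single-dose screen at 10 µM across the NCI 60 panel. Cells in RPMI 1640 with 5% FBS and 2 mM L-glutamine, plated at 5000–40,000/well and preincubated 24 h at 37 °C, 5% CO2. Drug in DMSO, 48 h exposure. Fixed with TCA, stained with SRB, A515 read. Percent growth is taken relative to untreated control, and inhibition is 100 minus growth.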

CAKI-1 = test: Growth inhibition of human CAKI-1 cells at 10 uM after 48 hrs by sulforhodamine B assay; settings: CAKI-1, 48 h, read-out: GI; procedure, shortened: as §1
SN12C = test: Growth inhibition of human SN12C cells at 10 uM after 48 hrs by sulforhodamine B assay; settings: read-out: GI; procedure, shortened: as §2
M14 = test: Growth inhibition of human M14 cells at 10 uM after 48 hrs by sulforhodamine B assay; settings: M14, 48 h, read-out: GI; procedure, shortened: as §2
LOX IMVI = test: Growth inhibition of human LOXIMVI cells at 10 uM after 48 hrs by sulforhodamine B assay; settings: read-out: GI; procedure, shortened: as §2
NCI-H322M = test: Growth inhibition of human NCI-H322M cells at 10 uM after 48 hrs by sulforhodamine B assay; settings: read-out: GI; procedure, shortened: as §2
OVCAR-5 = test: Growth inhibition of human OVCAR5 cells at 10 uM after 48 hrs by sulforhodamine B assay; settings: OVCAR-5, 48 h, read-out: GI; procedure, shortened: as §2
[1] = Growth inhibition of human EKVX cells at 10 uM after 48 hrs by sulforhodamine B assay; settings: read-out: GI
Procedure, shortened: (§3)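 NCI-60 one-dose primary screen at a single 10 µM concentration. Cells in RPMI 1640 with 5% FBS, preincubated 24 h at 37 °C, 5% CO2. Drug exposure 48 h, then TCA fixation, SRB staining and absorbance at 515 nm. Percent growth calculated against time-zero and untreated control wells, then converted to percent growth inhibition.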

IGROV-1 = test: Growth inhibition of human IGROV1 cells at 10 uM after 48 hrs by sulforhodamine B assay; settings: IGROV-1, 48 h, read-out: GI; procedure, shortened: as §2
SNB-19 = test: Growth inhibition of human SNB19 cells at 10 uM after 48 hrs by sulforhodamine B assay; settings: SNB-19, 48 h, read-out: GI; procedure, shortened: as §2
HOP-62 = test: Growth inhibition of human HOP62 cells at 10 uM after 48 hrs by sulforhodamine B assay; settings: HOP-62, 48 h, read-out: GI; procedure, shortened: as §3
MDA-MB-231 = test: Growth inhibition of human MDA-MB-231 cells at 10 uM after 48 hrs by sulforhodamine B assay; settings: MDA-MB-231, 48 h, read-out: GI; procedure, shortened: as §2
T47D = test: Growth inhibition of human T47D cells at 10 uM after 48 hrs by sulforhodamine B assay; settings: read-out: GI; procedure, shortened: as §2
MDA-MB-435 = test: Growth inhibition of human MDA-MB-435 cells at 10 uM after 48 hrs by sulforhodamine B assay; settings: MDA-MB-435, 48 h, read-out: GI; procedure, shortened: as §2
K562 = test: Growth inhibition of human K562 cells assessed as cell growth at 10^-8 M after 48 hrs by sulforhodamine B assay; settings: K562, 48 h, read-out: Activity
MOLT-4 = test: Growth inhibition of human MOLT4 cells at 10 uM after 48 hrs by sulforhodamine B assay; settings: MOLT-4, 48 h, read-out: GI; procedure, shortened: as §2
TK-10 = test: Growth inhibition of human TK10 cells at 10 uM after 48 hrs by sulforhodamine B assay; settings: TK-10, 48 h, read-out: GI; procedure, shortened: as §2
DU-145 = test: Growth inhibition of human DU145 cells at 10 uM after 48 hrs by sulforhodamine B assay; settings: DU-145, 48 h, read-out: GI; procedure, shortened: as §1
PC-3 = test: Growth inhibition of human PC3 cells at 10 uM after 48 hrs by sulforhodamine B assay; settings: PC-3, 48 h, read-out: GI; procedure, shortened: as §2
UACC-62 = test: Growth inhibition of human UACC62 cells assessed as cell growth at 10^-8 M after 48 hrs by sulforhodamine B assay; settings: UACC-62, 48 h, read-out: Activity
SF-295 = test: Growth inhibition of human SF295 cells at 10 uM after 48 hrs by sulforhodamine B assay; settings: SF-295, 48 h, read-out: GI; procedure, shortened: as §2
SK-OV-3 = test: Growth inhibition of human SKOV3 cells at 10 uM after 48 hrs by sulforhodamine B assay; settings: SK-OV-3, 48 h, read-out: GI; procedure, shortened: as §2
RXF 393 = test: Growth inhibition of human RXF393 cells at 10 uM after 48 hrs by sulforhodamine B assay; settings: RXF 393, 48 h, read-out: GI; procedure, shortened: as §2
[2] = Growth inhibition of human EKVX cells assessed as cell growth at 10^-5 M after 48 hrs by sulforhodamine B assay; settings: read-out: Activity
Procedure, shortened: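 Five-dose screen at NCI. Cells in RPMI 1640 with 5% FBS and 2 mM L-glutamine, seeded at 5000–40,000 cells/well and grown 24 h at 37 °C, 5% CO2 before dosing, with time-zero plates TCA-fixed. Drug diluted from DMSO stock to 0.01, 0.1, 1, 10 and 100 µM final, 48 h. Cells fixed with cold TCA (10% final), stained with 0.4% SRB and read at 515 nm. Percent growth from Tz, control and test absorbances; GI50, TGI and LC50 from dose-response curves.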

KM12 = test: Growth inhibition of human KM12 cells at 10 uM after 48 hrs by sulforhodamine B assay; settings: KM12, 48 h, read-out: GI; procedure, shortened: as §2
NCI-H460 = test: Growth inhibition of human NCI-H460 cells at 10 uM after 48 hrs by sulforhodamine B assay; settings: NCI-H460, 48 h, read-out: GI; procedure, shortened: as §2

Work on `O=S(=O)(Nc1ccc(Cl)cc1)c1ccc2nc(-c3ccccc3)c(-c3ccccc3)nc2c1` yielded an inhibition of growth at 10 µM (786-0) of 66.9%, an inhibition of growth at 10 µM (CCRF-CEM) of 61.9% and an inhibition of growth at 10 µM (HL-60(TB)) of 66.7%. The inhibition of growth at 10 µM (SR) was 88.1%, the inhibition of growth at 10 µM (CAKI-1) was 33.9% and the inhibition of growth at 10 µM (SN12C) was 26.9%. For the same compound, the inhibition of growth at 10 µM (M14) was 31%, the inhibition of growth at 10 µM (LOX IMVI) was 38.4% and the inhibition of growth at 10 µM (NCI-H322M) was 32.8%. The inhibition of growth at 10 µM (OVCAR-5) was 18.3%, the inhibition of growth at 10 µM [1] was 57.8% and the inhibition of growth at 10 µM (IGROV-1) was 20.8%. It also gave an inhibition of growth at 10 µM (SNB-19) of 31.9%, an inhibition of growth at 10 µM (HOP-62) of 12.8% and an inhibition of growth at 10 µM (MDA-MB-231) of 54.3%. The inhibition of growth at 10 µM (T47D) was 72.1%, the inhibition of growth at 10 µM (MDA-MB-435) was 35.6% and the growth at 0.01 µM (K562) was 98%. It also gave an inhibition of growth at 10 µM (MOLT-4) of 60.8%, an inhibition of growth at 10 µM (TK-10) of 2.84% and an inhibition of growth at 10 µM (DU-145) of 24.4%. The inhibition of growth at 10 µM (PC-3) was 60%, the growth at 0.01 µM (UACC-62) was 95% and the inhibition of growth at 10 µM (SF-295) was 40.7%. The inhibition of growth at 10 µM (SK-OV-3) was 18.5%, the inhibition of growth at 10 µM (RXF 393) was 98.8% and the growth at 10 µM [2] was -7%. The inhibition of growth at 10 µM (KM12) was 38.7% and the inhibition of growth at 10 µM (NCI-H460) was 47.1%.
